Results published in ChEMBL document CHEMBL4725352, “Identification of New Nitric Oxide-Donating Peptides with Dual Biofilm Eradication and Antibacterial Activities for Intervention of Device-Related Infections” (J Med Chem, 2020).
Calls of active or inactive are those of the source. The calls are words filed in the database; no cut-off is given here. Where a SMILES comes first, the peptide text is derived from it. The star is where a group is joined. X1 = COC(=O)[C@H](Cc1ccc(Oc2no[n+]([O-])c2S(=O)(=O)c2ccccc2)cc1)NC(=O)CCCc1cn(CC(=O)*)nn1

Columns and labels:
Escherichia coli [1] = assay: Induction of NO release in Escherichia coli ATCC 8099 at 10 uM incubated for 4 hrs by Griess assay; type: functional, organism-based
Outline: (§1)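 Bacteria (10⁸ cfu/mL in saline) incubated with compound at 10 µM for 4 h at 37 °C, 5% CO₂. Cells were centrifuged and lysed, and the lysate centrifuged at 10,000 g for 5 min. Nitrite in the supernatant was measured by Griess reagent at 540 nm against a NaNO₂ standard curve.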

Staphylococcus aureus [2] = assay: (§2) Antibiofilm activity against Staphylococcus aureus ATCC 6538 infected in mouse assessed as reduction in bacterial infection by measuring colony counts at 0.25 umol/kg, sc administered every 12 hrs for 3 days by plate colony counting assay (reference value: 6.40 +/- 0.28); type: functional; settings: dose 0.25 µmol/kg
Escherichia coli [3] = assay: Antibiofilm activity against Escherichia coli ATCC 8099 assessed as dispersion of formed biofilms at 100 uM incubated for 12 hrs by scanning electron microscopy; type: functional, organism-based
Outline: (§3)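 Bacteria (10⁸ cfu/mL) grown on silicon slices in TSB for 24 h. Medium was removed and slices washed 3× with saline. Slices were then incubated 12 h in TSB containing test compound at 100 µM, or TSB alone. Slices were gold-sputtered and imaged by cold field emission SEM.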

Escherichia coli [4] = assay: Antibiofilm activity against Escherichia coli ATCC 8099 assessed as inhibition of biofilm formation at 100 uM incubated for 12 hrs by crystal violet staining assay relative to control; type: functional
Outline: (§4)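 Bacterial culture (10⁸ cfu/mL) grown 24 h in 96-well plates, then washed 3× with saline. Wells were incubated 12 h with test compound in TSB. Biofilm was fixed with methanol 15 min and stained with 1% crystal violet 5 min at room temperature. Dye was solubilized in ethanol for 30 min at 37 °C and OD read at 600 nm. Compared with vehicle control; mean ± S.D., n = 3.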

Staphylococcus aureus [5] = assay: Induction of NO release in Staphylococcus aureus ATCC 6538 at 10 uM incubated for 4 hrs by Griess assay; type: functional, organism-based; outline: as §1
Escherichia coli [6] = assay: Antimicrobial activity against Escherichia coli ATCC 8099 incubated for 20 hrs by microdilution assay; type: functional
Staphylococcus aureus [7] = assay: Antibiofilm activity against Staphylococcus aureus ATCC 6538 assessed as inhibition of biofilm formation at 100 uM incubated for 12 hrs in presence of NO scavenger PTIO by crystal violet staining assay relative to control; type: functional, organism-based
Staphylococcus aureus [8] = assay: Antibiofilm activity against Staphylococcus aureus ATCC 6538 assessed as dispersion of formed biofilms at 100 uM incubated for 12 hrs by scanning electron microscopy; type: functional, organism-based; outline: as §3
Staphylococcus aureus [9] = assay: Antibiofilm activity against Staphylococcus aureus ATCC 6538 assessed as inhibition of continuous biofilm growth at 100 uM measured every 15 mins for 9 hrs by biofilm dynamic detection assay; type: functional, organism-based
Outline: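 S. aureus (10⁸ cfu/mL in TSB) grown one day at 37 °C, 5% CO₂ on a real-time impedance cell analyzer to form biofilm. After saline washes (3×), medium containing compound at 100 µM was added. Biofilm index was recorded every 15 min for 9 h, blank-subtracted and normalized (lowest point 0, highest 1).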

Staphylococcus aureus [10] = assay: Antibacterial activity against Staphylococcus aureus ATCC 6538 assessed as killing of living planktonic bacterial cells in supernatant at 100 uM incubated for 12 hrs by OD measurement
Staphylococcus aureus [11] = assay: Antimicrobial activity against Staphylococcus aureus ATCC 6538 incubated for 20 hrs by microdilution assay; type: functional
Staphylococcus aureus [12] = assay: Antibiofilm activity against Staphylococcus aureus ATCC 6538 assessed as inhibition of biofilm formation at 100 uM incubated for 12 hrs by crystal violet staining assay relative to control; type: functional; outline: as §4
Staphylococcus aureus [13] = assay: Antibiofilm activity against Staphylococcus aureus ATCC 6538 assessed as decrease in living bacterial cells in biofilm on bottom of confocal dish at 100 uM incubated for 12 hrs by live-cell fluorescence staining assay; type: functional
Outline: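 S. aureus (10⁸ cfu/mL, 2 mL) cultured one day at 37 °C, 5% CO₂ in confocal dishes, then washed 3× with saline. TSB with compound at 100 µM was added for 12 h. The dish was washed and live-cell fluorescence stained for 15 min. Bottom biofilm was imaged by 3D confocal microscopy.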

Escherichia coli [14] = assay: Antibiofilm activity against Escherichia coli ATCC 8099 assessed as inhibition of biofilm formation at 100 uM incubated for 12 hrs in presence of NO scavenger PTIO by crystal violet staining assay relative to control; type: functional, organism-based
Staphylococcus aureus [15] = assay: Induction of NO release in CDNB-pretreated Staphylococcus aureus ATCC 6538 at 10 uM incubated for 4 hrs by Griess assay; type: functional, organism-based
Outline: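 S. aureus (10⁸ cfu/mL in saline) pretreated with 100 µM CDNB for 0.5 h at 37 °C, then pelleted. Cells were incubated with compound at 10 µM in saline for 4 h. After lysis, nitrite was quantified by Griess reagent at 540 nm against a NaNO₂ standard curve.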

Staphylococcus aureus [16] = assay: as §2, with “days co-treated with 0.25 umol/kg NO scavenger PTIO” for “days”; type: functional; settings: dose 0.25 µmol/kg
Cell membrane [17] = assay: Induction of cell membrane rupture in Escherichia coli […] ATCC 8099 at 200 uM incubated for 60 mins by scanning electron microscopy; type: subcellular
Outline: (§5)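 Bacteria incubated in TSB alone or TSB with compound at 200 µM for 60 min. Cells were pelleted, fixed in 4% paraformaldehyde, dropped onto silicon slices, gold-sputtered and imaged by cold field emission SEM.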

Staphylococcus aureus [18] = assay: Antibiofilm activity against Staphylococcus aureus ATCC 6538 infected in mouse assessed as reduction in bacterial inflammation in vicinity tissues of implanted site at 0.25 umol/kg, sc administered every 12 hrs for 3 days by H and E staining based assay; type: functional, organism-based; settings: dose 0.25 µmol/kg
Outline: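 Mouse PDMS-implant S. aureus biofilm model dosed 0.25 µmol/kg sc in 5% DMSO/saline every 12 h for 3 days. Muscle tissue near the implant site was fixed 24 h, paraffin-embedded, sectioned and H&E stained to assess bacterial spread.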

Cell membrane [19] = assay: Induction of cell membrane rupture in Staphylococcus aureus ATCC 6538 at 200 uM incubated for 60 mins by scanning electron microscopy; outline: as §5
Cell membrane [20] = assay: Induction of cell membrane rupture in Escherichia coli ATCC 8099 assessed as induction of cell content spillage at 200 uM incubated for 60 mins by scanning electron microscopy; outline: as §5
Erythrocyte = assay: Induction of hemolysis in mouse erythrocytes incubated for 3 hrs; type: cell-based
Outline: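 2% erythrocyte suspension from mouse blood, mixed with sample in 0.9% NaCl. Controls were saline (negative) and water (positive). Incubated 3 h at 37 °C, 5% CO₂; hemolysis degree calculated by standard curve. Dose-dependent series; HC₅₀ derived.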

Cell membrane [21] = assay: Induction of cell membrane rupture in Staphylococcus aureus ATCC 6538 assessed as induction of cell content spillage at 200 uM incubated for 60 mins by scanning electron microscopy; outline: as §5
Staphylococcus aureus [22] = assay: Antibiofilm activity against Staphylococcus aureus ATCC 6538 infected in mouse assessed as reduction in skin ulceration near implanted site at 0.25 umol/kg, sc administered every 12 hrs for 3 days; type: functional, organism-based; settings: dose 0.25 µmol/kg
Outline: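 Mouse PDMS-implant S. aureus biofilm model (biofilm-coated slices placed subcutaneously in the back). Dosing was 0.25 µmol/kg sc in 5% DMSO/saline every 12 h for 3 days. Skin at the implant site was photographed every 12 h after implantation for ulceration.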

[23] = Toxicity in rat assessed as effect on blood as effect on blood pressure at 0.172 umol/kg, sc measured after 6 hrs post dose by non-invasive blood pressure monitoring; type: organism-based; settings: in vivo, dose 0.172 µmol/kg
Outline: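 Healthy rats given a single sc dose of 0.172 µmol/kg in aqueous solution, with saline as control. Tail-artery blood pressure measured non-invasively at 0, 1, 3 and 6 h.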

Staphylococcus aureus [24] = assay: Antibiofilm activity against Staphylococcus aureus ATCC 6538 assessed as inhibition of continuous biofilm growth at 100 uM incubated for 1-2 hrs by biofilm dynamic detection assay; type: functional, organism-based; settings: time hrs 1-2
Outline: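 S. aureus biofilm grown 24 h at 37 °C, 5% CO₂ from 10⁸ cfu/mL in TSB while impedance was recorded in real time (xCELLigence RTCA). Supernatant removed, saline-washed three times, then compound added at 100 µM in TSB. Biofilm index read every 15 min for 9 h, blank subtracted and normalised 0–1, compared with TSB control.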

Compound	Activity (Escherichia coli [1])	Activity (Staphylococcus aureus [2]) [log10CFU]	Activity (Escherichia coli [3])	inhibition at 100 µM (Escherichia coli [4]) [%]	Activity (Staphylococcus aureus [5])	MIC (Escherichia coli [6]) [µM]	inhibition (Staphylococcus aureus [7])	Activity (Staphylococcus aureus [8])	inhibition (Staphylococcus aureus [9])	Activity (Staphylococcus aureus [10])	MIC (Staphylococcus aureus [11]) [µM]	inhibition at 100 µM (Staphylococcus aureus [12]) [%]	inhibition (Staphylococcus aureus [13])	inhibition (Escherichia coli [14])	inhibition (Staphylococcus aureus [18])	inhibition (Staphylococcus aureus [24])	also measured
COC(=O)[C@@H](N)Cc1ccc(Oc2no[n+]([O-])c2S(=O)(=O)c2ccccc2)cc1	Active	4.91	Active	81.2	Active	> 50	inactive	Active	inactive	inactive	> 50	44.4	Active	inactive			
CC[C@H](C)[C@H](NC(=O)[C@H](CCCCN)NC(=O)[C@H](CC(C)C)NC(=O)[C@H](C)NC(=O)CNC(=O)[C@H](CC(N)=O)NC(=O)[C@H](CC(C)C)NC(=O)[C@@H](NC(=O)[C@H](CCCCN)NC(=O)[C@H](CCCCN)NC(=O)[C@H](Cc1c[nH]c2ccccc12)NC(=O)[C@H](Cc1ccccc1)NC(=O)[C@H](CCCCN)NC(=O)[C@H](CCCNC(=N)N)NC(=O)[C@H](CCCNC(=N)N)NC(=O)[C@@H](NC(=O)Cn1cc(CCCC(=O)N[C@@H](Cc2ccc(Oc3no[n+]([O-])c3S(=O)(=O)c3ccccc3)cc2)C(=O)OC)nn1)[C@@H](C)O)C(C)C)C(=O)N[C@@H](C)C(=O)N1CCC[C@H]1C(=O)N[C@@H](Cc1ccccc1)C(=O)N[C@@H](CC(C)C)C(=O)N[C@@H](CC(C)C)C(=O)NCC(=O)O (X1-TRRKFWKKVLNGALKIAPFLLG-OH)	Active	4.54	Active	80.9	Active	> 50	inactive	Active	Active	Active	> 50	64.1		inactive	Active		Activity (Staphylococcus aureus [15]): inactive; Activity (Staphylococcus aureus [16]): 5.92 log10CFU; Activity (Cell membrane [17]): Active; Activity (Cell membrane [19]): Active; Activity (Cell membrane [20]): Active; IC50 (Erythrocyte): > 380 µM; Activity (Cell membrane [21]): Active; Activity (Staphylococcus aureus [22]): Active; inhibition at 100 µM (Staphylococcus aureus [13]): 100%; Activity [23]: Non-Toxic
CC(=O)OCC1=C(C(=O)O)N2C(=O)[C@@H](NC(=O)CCC[C@@H](N)C(=O)O)[C@H]2SC1 [CEPHALOSPORIN C]		4.97											inactive		Active	Active	
H-TRRKFWKKVLNGALKIAPFLLG-OH		5.4	inactive			> 50		inactive			> 50		Active		Active	Active	inhibition (Escherichia coli [4]): inactive; inhibition (Staphylococcus aureus [12]): inactive
